Source: ChEMBL document CHEMBL4017491, “Phthalazino[1,2-b]quinazolinones as p53 Activators: Cell Cycle Arrest, Apoptotic Response and Bak-Bcl-xl Complex Reorganization in Bladder Cancer Cells” (J Med Chem, 2017)
Activity calls are given as the source filed them. The calls are words filed in the database; no cut-off is given here.

What was measured:
[1] = test system: T-24; test: Induction of apoptosis in human T24 cells by Annexin V-FITC/propidium iodide based flow cytometric analysis; format: functional, cell-based
[2] = test system: NCI-H460; test: Antiproliferative activity against human NCI-H460 cells by MTT assay; format: functional, cell-based
In short: (§1)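 Cell lines cultured in RPMI 1640 with 10% FBS. Viability read by MTT (5 mg/mL, 4 h at 37 °C), with formazan dissolved in DMSO and absorbance taken at 490 nm. Viability (%) = A490 treated / A490 control × 100. IC50 taken from dose-response curves, from three independent experiments each run in triplicate.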

[3] = test system: J82; test: Cell cycle arrest in human J82 cells assessed as accumulation at S phase at 10 uM after 48 hrs by propidium iodide staining based FACS analysis (reference value: 46.79 %); format: functional
In short: (§2)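 Cells treated with 1−10 μM for 48 h, trypsinized, and fixed in 70% ethanol. Stained with 50 μg/mL propidium iodide and phase distribution analyzed by flow cytometry. Mean ± SD from three independent measurements.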

[4] = biological target: Cellular tumor antigen p53 (Homo sapiens) (UniProt P04637); test: Induction of phospho-p53 accumulation in mitochondria of human T24 cells up to 10 uM after 24 hrs by Western blot method
Sequence of Cellular tumor antigen p53 (Homo sapiens) (P04637 whole entry, looked up): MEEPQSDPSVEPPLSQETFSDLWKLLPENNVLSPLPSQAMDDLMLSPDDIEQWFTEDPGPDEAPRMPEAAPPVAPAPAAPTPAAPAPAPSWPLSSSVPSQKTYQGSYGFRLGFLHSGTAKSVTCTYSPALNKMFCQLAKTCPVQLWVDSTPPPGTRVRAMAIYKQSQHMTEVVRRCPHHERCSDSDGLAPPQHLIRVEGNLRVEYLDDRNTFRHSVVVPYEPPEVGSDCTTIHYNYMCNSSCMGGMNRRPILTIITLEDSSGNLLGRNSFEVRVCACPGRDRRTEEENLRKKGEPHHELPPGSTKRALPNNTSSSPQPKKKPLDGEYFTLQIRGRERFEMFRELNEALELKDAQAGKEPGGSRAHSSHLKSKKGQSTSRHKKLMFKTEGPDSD

[5] = test system: J82; test: Cell cycle arrest in human J82 cells assessed as accumulation at G1 phase at 5 uM after 48 hrs by propidium iodide staining based FACS analysis (reference value: 42.29 %); format: functional; in short: as §2
[6] = test system: T-24; test: Induction of DNA damage in human T24 cells assessed as gammaH2AX level up to 10 uM by immunoblot analysis; format: functional, cell-based
[7] = test system: Mus musculus; test: Induction of phospho-p53 expression in BALB/C nude mouse xenografted with human T24 cells at 6 to 12 mg/kg, ip administered every 2 days for 16 days by immunoblot analysis
[8] = test system: T-24; test: Effect on cell cycle distribution in human T24 cells assessed as live cells at 10 uM after 1 hr by Annexin V-FITC/propidium iodide staining based FACS analysis (reference value: 98.3%); format: functional
[9] = test system: LNCaP; test: Antiproliferative activity against human LNCAP cells harboring wild type p53 by MTT assay; format: functional, cell-based; in short: as §1
[10] = test system: T-24; test: Effect on cell cycle distribution in human T24 cells assessed as late necrotic cells at 1 uM after 1 hr by Annexin V-FITC/propidium iodide staining based FACS analysis (reference value: 1.71%); format: functional
[11] = biological target: Cellular tumor antigen p53 (Homo sapiens) (UniProt P04637); test: Activation of p53 in human T24 cells assessed as increase in p21 level up to 10 uM after 24 hrs by Western blot analysis; format: cell-based
In short: (§3)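 T24 cells, 3 × 10^5 per well, grown to 85−95% confluence, then exposed to 0−10 μM for 24 h. Whole-cell extracts in sample buffer run on SDS-polyacrylamide gels and transferred to nitrocellulose. Blots probed with primary antibodies and AP-linked anti-rabbit IgG, detected by ECL. Blots stripped and reprobed for β-actin as loading control.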

[12] = test system: T-24; test: Cell cycle arrest in human T24 cells assessed as reduction in cell size at 5 uM after 48 hrs by FACS analysis relative to control; format: functional; parameters: scale not given: the % may be the effect or the level left
In short: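 T24 cells treated for 48 h with 5 μM or DMSO, then ethanol-fixed and PI-stained. Relative cell size taken as mean forward scatter (FSC-H) by flow cytometry, compared with control.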

[13] = test system: T-24; test: Effect on p53 protein expression in human T24 cells up to 10 uM after 24 hrs by Western blot analysis; format: functional, cell-based
In short: (§4)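 T24 cells (3 × 10^5 per well) grown to 85–95% confluence, then exposed 24 h to 0–10 μM. Whole-cell extracts run on SDS-PAGE and blotted to nitrocellulose. Probed with the indicated antibodies and AP-linked anti-rabbit IgG, with ECL detection. Blots stripped and reprobed for β-actin as loading control.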

[14] = test system: T-24; test: Antitumor activity against human T24 cells xenografted in BALB/C nude mouse assessed as tumor growth inhibition at 12 mg/kg, ip administered every 2 days for 16 days relative to control; format: functional; conditions: T-24, ip, read-out: TGI
[15] = test system: T-24; test: Antiproliferative activity against human T24 cells by MTT assay; format: functional, cell-based; in short: as §1
[16] = biological target: Cellular tumor antigen p53 (Homo sapiens) (UniProt P04637); test: Activation of p53 in human T24 cells assessed as decrease in MDM2 protein level up to 10 uM after 24 hrs by Western blot analysis; format: cell-based; in short: as §3
[17] = test system: T-24; test: Cell cycle arrest in human T24 cells assessed as accumulation at S/G2 phase at 1 to 10 uM after 48 hrs by propidium iodide staining based FACS analysis; format: functional; in short: as §2
[18] = test system: T-24; test: Induction of apoptosis in human T24 cells assessed as live cells at 10 uM by Annexin V-FITC/propidium iodide based flow cytometric analysis (reference value: 89.5%); format: functional
[19] = test system: T-24; test: Induction of apoptosis in human T24 cells assessed as necrotic cells at 10 uM by Annexin V-FITC/propidium iodide based flow cytometric analysis (reference value: 8.53%); format: functional
[20] = test system: T-24; test: Cell cycle arrest in human T24 cells assessed as accumulation at sub-G1 phase at 1 to 10 uM after 48 hrs by propidium iodide staining based FACS analysis; format: functional; in short: as §2
[21] = biological target: Cellular tumor antigen p53 (Homo sapiens) (UniProt P04637); test: Activation of p53 in human T24 cells assessed as p53 phosphorylation after 24 hrs by Western blot analysis; format: cell-based; in short: as §3
[22] = test system: T-24; test: Effect on cell cycle distribution in human T24 cells assessed as late necrotic cells at 10 uM after 1 hr by Annexin V-FITC/propidium iodide staining based FACS analysis (reference value: 1.71%); format: functional
[23] = test system: T-24; test: Effect on cell cycle distribution in human T24 cells assessed as live cells at 5 uM after 1 hr by Annexin V-FITC/propidium iodide staining based FACS analysis (reference value: 98.3%); format: functional
[24] = test system: HeLa; test: Antiproliferative activity against human HeLa cells by MTT assay; format: functional, cell-based; in short: as §1
[25] = test system: T-24; test: Effect on cell cycle distribution in human T24 cells assessed as late apoptotic cells at 1 uM after 1 hr by Annexin V-FITC/propidium iodide staining based FACS analysis relative to control; format: functional
[26] = test system: T-24; test: Effect on p53 expression in human T24 cells up to 10 uM after 24 hrs by Western blot analysis; format: functional, cell-based; in short: as §4
[27] = test system: T-24; test: Effect on cell cycle distribution in human T24 cells assessed as late apoptotic cells at 10 uM after 1 hr by Annexin V-FITC/propidium iodide staining based FACS analysis relative to control; format: functional
[28] = biological target: Cellular tumor antigen p53 (Homo sapiens) (UniProt P04637); test: Induction of phospho-p53 accumulation in human T24 cells assessed as disruption of Bak-Bcl-xl interaction up to 10 uM by coimmunoprecipitation assay; format: cell-based
[29] = test system: J82; test: Cell cycle arrest in human J82 cells assessed as accumulation at S phase at 1 uM after 48 hrs by propidium iodide staining based FACS analysis (reference value: 46.79 %); format: functional; in short: as §2
[30] = test system: Mus musculus; test: Toxicity in BALB/C nude mouse xenografted with human HepG2 cells assessed as change in body weight at 6 mg/kg, ip administered every 2 days for 16 days; format: organism-based; conditions: in vivo
In short: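 HepG2-xenografted male BALB/C nude mice treated ip at 6 mg/kg every 2 days; vehicle was 5% DMSO in saline. Body weight recorded three times weekly and at the end of treatment.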

[31] = test system: T-24; test: Induction of apoptosis in human T24 cells assessed as activation of caspase-3 at 1 uM by FITC-DEVD-FMK based flow cytometric analysis (reference value: 2.8%)

CN(C)CCNc1nn2c(=O)c3cc(Br)ccc3nc2c2ccccc12
Activity [1]: Dose-dependent effect
IC50 [2]: 5.03 µM
Activity [3]: 64.2%
Activity [4]: Active
Activity [5]: 17.78%
Activity [6]: inactive
Activity [7]: Active
Activity [8]: 86.6%
Activity [9]: Active
Activity [10]: 6.54%
Activity [11]: Active
Activity [12]: 87.7%
Activity [13]: inactive
inhibition in vivo at 12 mg/kg [14]: 54.2%
IC50 [15]: 3.09 µM
Activity [16]: Active
Activity [17]: Active
Activity [18]: 21.8%
Activity [19]: 8.1%
Activity [20]: Active
Activity [21]: Dose-dependent effect
Activity [22]: 13.4%
Activity [23]: 89.4%
IC50 [24]: 6.1 µM
Activity [25]: 0%
Activity [26]: inactive
Activity [27]: 0%
Activity [28]: Active
Activity [29]: 39.51%
Activity [30]: Non-Toxic
Activity [31]: 7%
